Test results: the EternaBench riboswitch data

Test system: MS2 coat protein
Assay: apparent Kd, MS2 coat protein; higher = weaker binding; RNA-MaP array; FMN 200 µM where present
Procedure, shortened: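 Stalled E. coli RNA polymerase produced the designs on Illumina sequencing-chip clusters. SNAP-549-labelled MS2 coat protein was added from 0.7 or 1.5 nM, doubling to 3 µM, without and then with constant ligand, in 100 mM Tris-HCl pH 7.5, 80 mM KCl, 4 mM MgCl2, BSA, DTT, yeast tRNA and Tween-20. The apparent Kd is the median of filtered per-cluster fits of green signal normalised to red-channel RNA signal and control-cluster median Fmax.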

[1] = designed as: OFF switch for flavin mononucleotide, no ligand
[2] = ligand present: flavin mononucleotide, designed as: OFF switch for flavin mononucleotide
[3] = designed as: ON switch for flavin mononucleotide, no ligand
[4] = ligand present: flavin mononucleotide, designed as: ON switch for flavin mononucleotide

Sequence	apparent Kd [1] [nM]	apparent Kd [2] [nM]	apparent Kd [3] [nM]	apparent Kd [4] [nM]
GGAUUACAUGAGGAUCACCCAUGUGAGGAUAUCGAUGUCCUGUCUUUAGUGCGGGACUCGAGAAGGCACUUGGA	48	159	–	–
AAGAAGUGAGGAUAUCGUGCUCGUCACUUGCGUGAUGAGUACGAGAAGGCACAUGAGGAUCACCCAUGUAAAGA	37.6	46.1	–	–
CCUCCACAUGAGGAUCACCCAUGUCAGGAUAUCGUGUGUUUUUUUUCGGUCUUGCGUGCGAGAAGGGACGUCUU	35.6	39.4	–	–
CUCUUGUUAGGAUAUCAAACCGGCGGCGGAGCCGCCGGUAGUGAGAAGGGACAUGAGGAUCACCCAUGUAAGAA	90.1	198	–	–
UUGGACGUCGUAGGAUAUGUAGGAUAUUCCUACAUGAGGAUCACCCAUGUUUACAUGGAAGAAGGACAGAAGGACGAUGUCCAU	–	–	1320	14.5
AUGCCGUGCAGAGCGCGACGGCGAACAUGAGGAUCACCCAUGUAGGAUAUACUACACAAAGUGUAGUAGAAGGACGUGCGGCAC	20.9	30.8	–	–
GCCACACAUGAGGAUCACCCAUGUGAGGAUAUCAUGCUUCGUAGUAAACUACGAAGUGUGAGAAGGCACAUGGC	33.4	155	–	–
ACAAGUUCACAUGAGGAUCACCCAUGUGGUCGCUAAUAUACCAGAAGGGUGGGUCCUAAUGAUGUACAGGAUAUGGAGUAGGCG	–	–	198	81.7
CGUGCAUAUGUAGGAUAUGGUUAUCUAUGUCUAGUUACUAGACAUAGAUAACCAGAAGGACAUGAGGAUCACCCAUGUUGCACG	12.8	24.2	–	–
GGGUACAUCGGAGGAUAUCAUGUAAAUACAUGAGGAUCACCCAUGUCGAUGGAGACAUCGGAGAUUGAGAAGGCCGAUGUCCCG	–	–	194	7.99
UCCUUCUGUUGAGGAUAUGUAAGACAGCGGCUGCUAUUGCGGCCCGCUGAUACAGAAGGCAACAUGAGGAUCACCCAUGUUCAA	22.9	163	–	–
CCUCUGUCCGAGGAUAUGAGGUUAACGUGACCGUCAGAAGGCGGAACAUGAGGAUCACCCAUGUUUUGCGCAUG	44.2	68	–	–
UUUUAGUGAGGAUAUGUGGCUUCGAUCGUGAGAUCGAGGCUACAGAAGGCACAUGAGGAUCACCCAUGUUCCUC	38.3	597	–	–
CGAAGGGAGUCAGGAUAUGUUCCUUUCAUACGGACAGAAGGGACUCCUUACAUGAGGAUCACCCAUGUAAGGGUAGUCUUCAGG	60.7	90.6	–	–
UCGUAUACACAAGGAUAUCAAUGGUUUGUAGAUCCUACAUGAGGAUCACCCAUGUUUUUAUAUUGUGAGAAGGUGUAGUGUCUU	–	–	620	564
CCUUUCCGAGGAUAUACAUGAGGAUCACCCAUGUGAUCCUAAGGCUGAUCAAGCCUAUGUAGAAGGCGCAAAUC	133	182	–	–
GUUUAGUGAGGAUAUGUGGCAUAGAUCGAGCGCGGUCGGCUACAGAAGGCACAUGAGGAUCACCCAUGUUUCUC	39.9	498	–	–
CGUGUUAUCGAAGGAUAUGGAUACAUGAGGAUCACCCAUGUAUAUUUUGUGAUCAAGUUUAAGAUCCAGAAGGUCGUAUACACG	54.9	119	–	–
AAAAUCUAUUGAGGAUAUUCAUACACUACAUACGGAGAAGGCAAACAAUCAUGAGGACAUGAGGAUCACCCAUGUUGUGACCAU	–	–	23.4	20
CGUGUCAUCGAGAAGGCCUCAACAUGAGGAUCACCCAUGUUGUAAUAUGGGAGGAUAUCGAUGAUACAGCUACGUUUCGUAGCU	–	–	18.8	5.8
GAGUUAUCAGGAUAUACAUGAGGAUCACCCAUGUCGAUCAAUCCCGUGGGAACGCACUGUAGAAGGGAUGUAGU	32.5	33	–	–
UGAAAUCAUGUAGGAUAUGCAUGGCGAAGCUACGCAGAAGGACAUGAGGAUCACCCAUGUUAUGGCUACCCAGUUCGGUGGCAA	51.8	117	–	–
AAAUAGAAUGAGGAUAUCGUACUGGAUAUAGUGCGAGAAGGCAUUACAUGAGGAUCACCCAUGUUUUGUUGGGA	25.6	76.6	–	–
CAGGUGUUAGGAUAUCGGAGGUUGAGGCAGACGGGAAUAUUCGAGAAGGAACAUGAGGAUCACCCAUGUAGUAG	22.8	24.8	–	–

Sequence	apparent Kd [1] [nM]	apparent Kd [2] [nM]	apparent Kd [3] [nM]	apparent Kd [4] [nM]
GUAGCUAUCGGAGGAUAUUCAUACCGGAAAAGGACAUGAGGAUCACCCAUGUGGUGAAAGCCUUGGGAGAAGGCCGAUAGCUAC	–	–	484	191
GUCAGCUCGUGAGGAUAUACAACGCUGCUUCGGCAGUGUAUUAAGAUCACAUGAGGAUCACCCAUGUAGAAGGCACGAGCUGAU	15.1	284	–	–
UUUGUUGUUGUGAGGAUAUCGUUGUUAUUUUGAAACGAGAAGGCACAUGAGGAUCACCCAUGUUUGUUGAUGGU	43.9	122	–	–
UAUAUAUAGUAAGGAUAUGUAUUUAUGUUAUAAACAGAAGGUACUGACAUGAGGAUCACCCAUGUUUUAGUGUGGGCAUGUAGA	87.9	122	–	–
UUGAGGUGCAAGAAGGAUCACAUGAGGAUCACCCAUGUCAUGUGAAGUCUCGAGAUUUUAUAUGGAUAGGAUAUUGCACCGAAC	–	–	263	41.2
AUAAAUAAGGAGGAUAUCGUAUCGGAAACGAUACGAGAAGGUCUAACAUGAGGAUCACCCAUGUUCCUCAAUAA	37.7	58.5	–	–
UGUUGUAUUACAGGAUAUCUAGUGUUUUUAUUUAGAGAAGGGUAUUCACAUGAGGAUCACCCAUGUAUAUACGAGGAAGUUGUG	–	–	55.9	61.2
AGGUAACAUGAGGAUCACCCAUGUCAGGAUAUCAUGAAGAGUAGAUUAGAGGAGAGGUUGAGAAGGGACUAUAU	59.9	35.3	–	–
CAGUACUGAGGAUAUACAUGAGGAUCACCCAUGUGUUCCAGCUAGGUAACUAGCAAAAGUAGAAGGCAGUACUG	23.6	321	–	–
CCUCGUCACAUUAACAUGAGGAUCACCCAUGUCAAAAGACAUGAGGAUAUGCAUCCUAAUUGGAUGCAGAAGGCAUGGACGAGG	–	–	474	36.5
GGGUACAUGGGAGGAUAUCCUCAAGAGACAUGAGGAUCACCCAUGUAUUAUAUGCCUCAUGGCAUGGAGAAGGCCCAUGUACCG	–	–	188	160
CGUGAAAACAUAGGAUAUUGUUACAUGAGGAUCACCCAUGUCAACCAUUUAUCUCAAAUUGUUGACAAGAAGGAUGAGGUCACG	–	–	118	38.9
CGGACCGGCUCAGGAUAUGGGUGCUCAAAAGACAUGAGGAUCACCCAUGUCUCAAGCUGUGCACAUCAGAAGGGAGCUUCGGGU	–	–	13.3	16.3
AGUAAGUUUGAGAAGGUGAAGUGGAAACAUGAGGAUCACCCAUGUAUUAGGAAGCCUGGUUUUGUCAAGGAUAUCGGGUUUACA	–	–	17.9	16.5
GGGCGACAUGAGGAUCACCCAUGUCAGGAUAUCGGGCCCGGGCCGAAAGGCCCGGGCCCGAGAAGGGACAGCCC	18.8	16.6	–	–
GGAUGACAAAGUCAUCCAAUACGAACAUGAGGAUCACCCAUGUAGGAUAUGCAACUCAAAGAGUUGCAGAAGGACAUGUGUCUU	28.9	128	–	–
CGUAACUACAUAGGAUAUUGAUACAUGAGGAUCACCCAUGUUUUUGGGAUUAGUUUAAUAUUAAGCAAGAAGGAUGAAGUUACG	–	–	45.4	31.1
GGUACUCAAAGAGUACCAAUACGAACAUGAGGAUCACCCAUGUAGGAUAUGAAAACGCCGGAGUAGCAGAAGGACAUGUGCCUA	11.4	11.1	–	–
AUCAGCUCGUCAGGAUAUACGUCACCGCGUCAGCAGUGUGGUAAGAUCACAUGAGGAUCACCCAUGUAGAAGGGACGAGCUGAU	13.6	237	–	–
UGUCGGCGCAGAGGAUAUUACAUGAGGAUCACCCAUGUAUGAACCAAUAGCUGGAAACAGCAAUGUAAGAAGGCUGCUCCGACA	12.5	154	–	–
ACCAUUUACUAAUUGUCUAUACAUGAGGAUCACCCAUGUUAUGAGGAUAUCGUCGUGAAACACGACGAGAAGGCAUAGCAUUCG	67.2	229	–	–
GCAUACUAAGGAUAUACAUGAGGAUCACCCAUGUUGCCAAAUGGCAGCAUCACCUGGAGUAGAAGGUAGAUGUA	35	33.3	–	–
UUUUUACAUGAGGAUCACCCAUGUCAGGAUAUCGUUAUAUUUUAUUAUUUUAUUUUUUCGAGAAGGGACUAUUA	90.3	58.6	–	–
AGUACCAUGUAGAAGGGAUAUCUGAUUCAGAUAUCAGGAUAUACAUGAGGAUCACCCAUGUAAAUGUACUGCACGAAAGUGCAA	18	37.9	–	–
